Test results: ChEMBL document CHEMBL1135860 (Bioorg Med Chem Lett, 2002)

Legend:
[1] = target: T1, 5-hydroxytryptamine receptor 7 (Homo sapiens, UniProt P34969); assay: Binding affinity towards human 5-hydroxytryptamine 7 receptor on HEK293 cells using radioligand [3H]LSD; type: cell-based
How it was run: (§1)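 Competition binding at human 5-HT7 receptor: membranes prepared from HEK293 cells expressing the receptor were incubated with 3H-LSD and a range of test concentrations. Clozapine was the reference standard. Ki values in nM were determined.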

[2] = target: T1, 5-hydroxytryptamine receptor 7; assay: Inhibition (at 1 uM) of radioligand [3H]LSD binding to human 5-hydroxytryptamine 7 receptor on HEK293 cells; type: cell-based
How it was run: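 Human 5-HT7 binding was run with membranes from HEK293 cells expressing the receptor, incubated with 3H-LSD. Clozapine was the standard. Displacement of radioligand was recorded as percent inhibition at 1 µM.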

[3] = target: T2, 5-hydroxytryptamine receptor 1F (Homo sapiens) (UniProt P30939); assay: Percent inhibition (at 1 uM) against 5-hydroxytryptamine 1F receptor
T2 sequence (whole entry): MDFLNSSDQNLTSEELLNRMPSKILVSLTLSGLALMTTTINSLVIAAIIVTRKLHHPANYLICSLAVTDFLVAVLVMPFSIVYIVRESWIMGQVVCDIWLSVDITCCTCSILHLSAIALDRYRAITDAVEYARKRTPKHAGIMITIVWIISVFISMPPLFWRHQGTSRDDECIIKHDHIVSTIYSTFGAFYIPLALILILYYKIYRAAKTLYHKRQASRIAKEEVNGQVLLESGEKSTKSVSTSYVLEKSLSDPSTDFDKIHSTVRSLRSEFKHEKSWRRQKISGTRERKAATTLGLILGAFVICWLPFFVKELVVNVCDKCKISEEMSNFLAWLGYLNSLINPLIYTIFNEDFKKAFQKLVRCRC

[4] = target: T3, 5-hydroxytryptamine receptor 1A (Homo sapiens) (UniProt P08908); assay: Percent inhibition (at 1 uM) against 5-hydroxytryptamine 1A receptor
T3 sequence (whole entry): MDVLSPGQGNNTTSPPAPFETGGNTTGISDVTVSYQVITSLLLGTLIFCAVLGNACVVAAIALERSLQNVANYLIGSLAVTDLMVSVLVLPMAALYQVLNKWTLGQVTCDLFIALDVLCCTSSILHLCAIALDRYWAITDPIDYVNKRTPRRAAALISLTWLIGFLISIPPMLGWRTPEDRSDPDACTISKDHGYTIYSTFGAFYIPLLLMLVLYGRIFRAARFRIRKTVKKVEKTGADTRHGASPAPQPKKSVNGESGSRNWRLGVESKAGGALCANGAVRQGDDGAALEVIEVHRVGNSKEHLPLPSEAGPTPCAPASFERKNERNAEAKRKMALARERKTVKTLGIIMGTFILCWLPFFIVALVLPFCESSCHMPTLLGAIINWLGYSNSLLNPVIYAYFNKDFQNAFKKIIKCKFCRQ

[5] = target: T4, 5-hydroxytryptamine receptor 2C (Homo sapiens) (UniProt P28335); assay: Percent inhibition (at 1 uM) against 5-hydroxytryptamine 2C receptor
T4 sequence (whole entry): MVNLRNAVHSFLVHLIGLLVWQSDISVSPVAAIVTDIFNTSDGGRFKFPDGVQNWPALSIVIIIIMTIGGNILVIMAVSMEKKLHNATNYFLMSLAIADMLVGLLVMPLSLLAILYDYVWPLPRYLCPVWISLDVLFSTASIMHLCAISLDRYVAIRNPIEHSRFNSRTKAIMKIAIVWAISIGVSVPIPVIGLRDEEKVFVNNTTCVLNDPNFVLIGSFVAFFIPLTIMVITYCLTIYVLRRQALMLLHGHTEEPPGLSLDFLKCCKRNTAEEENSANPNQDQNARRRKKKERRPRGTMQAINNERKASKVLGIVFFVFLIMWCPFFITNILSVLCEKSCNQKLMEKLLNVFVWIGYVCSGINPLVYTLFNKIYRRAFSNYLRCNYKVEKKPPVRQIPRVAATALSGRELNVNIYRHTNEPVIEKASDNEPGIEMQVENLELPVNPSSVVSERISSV

[6] = target: 5-hydroxytryptamine receptor 1D (Homo sapiens) (UniProt P28221); assay: Percent inhibition (at 1 uM) against 5-hydroxytryptamine 1D receptor
5-hydroxytryptamine receptor 1D (Homo sapiens), sequence (P28221 whole entry): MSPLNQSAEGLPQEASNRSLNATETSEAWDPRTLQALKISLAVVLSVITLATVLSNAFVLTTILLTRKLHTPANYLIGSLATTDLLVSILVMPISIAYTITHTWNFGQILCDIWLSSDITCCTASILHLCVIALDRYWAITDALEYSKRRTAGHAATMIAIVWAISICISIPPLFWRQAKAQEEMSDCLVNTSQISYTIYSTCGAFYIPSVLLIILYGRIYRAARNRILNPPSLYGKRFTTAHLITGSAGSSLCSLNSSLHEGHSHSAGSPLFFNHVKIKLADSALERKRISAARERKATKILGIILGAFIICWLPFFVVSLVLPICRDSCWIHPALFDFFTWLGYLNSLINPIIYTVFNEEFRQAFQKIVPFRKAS

[7] = target: 5-hydroxytryptamine receptor 1B (Homo sapiens) (UniProt P28222); assay: Percent inhibition (at 1 uM) against 5-hydroxytryptamine 1B receptor
5-hydroxytryptamine receptor 1B (Homo sapiens), sequence (P28222 whole entry): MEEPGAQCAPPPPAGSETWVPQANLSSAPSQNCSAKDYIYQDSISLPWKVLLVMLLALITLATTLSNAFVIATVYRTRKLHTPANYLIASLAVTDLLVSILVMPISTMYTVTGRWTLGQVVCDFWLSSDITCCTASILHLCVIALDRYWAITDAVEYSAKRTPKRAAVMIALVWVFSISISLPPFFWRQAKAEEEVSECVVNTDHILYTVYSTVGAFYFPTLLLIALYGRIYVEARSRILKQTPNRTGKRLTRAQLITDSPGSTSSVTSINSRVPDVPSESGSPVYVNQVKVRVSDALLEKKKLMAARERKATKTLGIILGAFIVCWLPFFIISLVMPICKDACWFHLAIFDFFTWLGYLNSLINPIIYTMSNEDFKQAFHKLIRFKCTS

[8] = target: Muscarinic acetylcholine receptors; M1 & M2 (Homo sapiens) (UniProt P11229+P08172); assay: Percent inhibition (at 1 uM) against Muscarinic acetylcholine receptor M1- Muscarinic acetylcholine receptor M2; type: protein assay
[9] = target: D(2) dopamine receptor (Homo sapiens) (UniProt P14416); assay: Percent inhibition (at 1 uM) against Dopamine receptor D2
D(2) dopamine receptor (Homo sapiens), sequence (P14416 whole entry): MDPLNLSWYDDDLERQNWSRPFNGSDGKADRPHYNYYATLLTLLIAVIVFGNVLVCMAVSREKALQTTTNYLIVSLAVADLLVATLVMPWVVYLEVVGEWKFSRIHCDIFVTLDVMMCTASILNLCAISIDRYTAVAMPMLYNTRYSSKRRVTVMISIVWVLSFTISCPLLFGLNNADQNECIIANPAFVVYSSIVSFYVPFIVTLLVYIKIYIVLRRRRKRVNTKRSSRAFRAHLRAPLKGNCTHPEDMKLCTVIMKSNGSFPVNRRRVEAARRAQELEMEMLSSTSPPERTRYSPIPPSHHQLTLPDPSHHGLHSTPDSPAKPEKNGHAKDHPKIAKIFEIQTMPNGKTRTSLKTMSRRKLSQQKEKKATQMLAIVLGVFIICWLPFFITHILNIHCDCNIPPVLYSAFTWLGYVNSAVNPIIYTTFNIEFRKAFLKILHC

[10] = target: T5, D(4) dopamine receptor (Homo sapiens) (UniProt P21917); assay: Percent inhibition (at 1 uM) against Dopamine receptor D4
T5 sequence (whole entry): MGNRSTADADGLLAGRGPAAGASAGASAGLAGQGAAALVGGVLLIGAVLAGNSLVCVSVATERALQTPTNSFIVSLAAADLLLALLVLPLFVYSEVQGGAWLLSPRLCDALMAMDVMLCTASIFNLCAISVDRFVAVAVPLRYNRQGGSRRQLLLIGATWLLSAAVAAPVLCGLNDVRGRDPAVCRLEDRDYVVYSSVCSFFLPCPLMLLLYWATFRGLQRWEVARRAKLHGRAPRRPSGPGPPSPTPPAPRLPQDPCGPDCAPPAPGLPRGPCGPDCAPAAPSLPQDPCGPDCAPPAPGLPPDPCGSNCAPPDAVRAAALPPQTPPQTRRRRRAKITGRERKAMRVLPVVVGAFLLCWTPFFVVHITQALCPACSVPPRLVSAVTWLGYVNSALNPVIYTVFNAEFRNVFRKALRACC

[11] = target: 5-hydroxytryptamine receptor 2A (Homo sapiens) (UniProt P28223); assay: Percent inhibition (at 1 uM) against 5-hydroxytryptamine 2A receptor
5-hydroxytryptamine receptor 2A (Homo sapiens), sequence (P28223 whole entry): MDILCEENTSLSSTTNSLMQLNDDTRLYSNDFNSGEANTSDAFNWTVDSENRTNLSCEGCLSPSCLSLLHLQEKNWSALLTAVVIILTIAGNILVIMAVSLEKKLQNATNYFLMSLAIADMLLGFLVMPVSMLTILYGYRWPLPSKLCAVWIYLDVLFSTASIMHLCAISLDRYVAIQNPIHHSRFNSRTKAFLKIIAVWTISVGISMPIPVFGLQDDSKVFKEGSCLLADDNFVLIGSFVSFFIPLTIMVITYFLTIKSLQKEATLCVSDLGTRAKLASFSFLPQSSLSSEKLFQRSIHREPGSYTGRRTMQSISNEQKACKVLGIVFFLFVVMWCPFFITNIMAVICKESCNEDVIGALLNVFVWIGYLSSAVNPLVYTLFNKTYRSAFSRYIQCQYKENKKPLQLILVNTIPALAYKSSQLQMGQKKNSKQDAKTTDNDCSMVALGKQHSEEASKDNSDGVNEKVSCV

[12] = target: 5-hydroxytryptamine receptor 6 (Homo sapiens, UniProt P50406); assay: Compound was tested for its binding affinity towards 5-hydroxytryptamine 6 receptor
5-hydroxytryptamine receptor 6, sequence (P50406 whole entry): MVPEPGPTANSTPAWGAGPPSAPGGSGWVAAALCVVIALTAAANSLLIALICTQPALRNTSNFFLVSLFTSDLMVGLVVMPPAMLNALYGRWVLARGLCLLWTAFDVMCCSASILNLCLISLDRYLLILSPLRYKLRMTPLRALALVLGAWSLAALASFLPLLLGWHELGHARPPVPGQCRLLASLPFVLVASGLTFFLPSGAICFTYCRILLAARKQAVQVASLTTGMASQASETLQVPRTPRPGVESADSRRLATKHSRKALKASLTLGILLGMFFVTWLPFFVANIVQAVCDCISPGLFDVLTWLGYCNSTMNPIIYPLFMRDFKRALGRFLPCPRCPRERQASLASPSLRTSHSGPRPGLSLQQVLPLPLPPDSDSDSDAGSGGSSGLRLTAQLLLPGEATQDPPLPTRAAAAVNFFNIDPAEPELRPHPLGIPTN

[13] = target: D(1B) dopamine receptor (Homo sapiens) (UniProt P21918); assay: Percent inhibition (at 1 uM) against dopamine D5 receptor
D(1B) dopamine receptor (Homo sapiens), sequence (P21918 whole entry): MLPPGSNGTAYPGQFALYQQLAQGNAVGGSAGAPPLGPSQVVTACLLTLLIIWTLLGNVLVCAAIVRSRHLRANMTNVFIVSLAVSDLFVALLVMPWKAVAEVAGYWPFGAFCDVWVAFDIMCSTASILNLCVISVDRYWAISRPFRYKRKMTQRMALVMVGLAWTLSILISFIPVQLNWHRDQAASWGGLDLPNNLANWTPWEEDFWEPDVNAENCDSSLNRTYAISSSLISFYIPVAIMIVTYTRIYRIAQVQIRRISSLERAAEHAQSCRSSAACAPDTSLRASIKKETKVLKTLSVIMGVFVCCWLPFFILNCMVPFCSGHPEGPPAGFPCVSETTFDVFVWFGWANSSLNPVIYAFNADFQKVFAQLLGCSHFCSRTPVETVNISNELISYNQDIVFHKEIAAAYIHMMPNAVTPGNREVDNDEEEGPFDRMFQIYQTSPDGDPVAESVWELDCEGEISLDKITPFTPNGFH

[14] = target: D(3) dopamine receptor (Homo sapiens) (UniProt P35462); assay: Percent inhibition (at 1 uM) against Dopamine receptor D3
D(3) dopamine receptor (Homo sapiens), sequence (P35462 whole entry): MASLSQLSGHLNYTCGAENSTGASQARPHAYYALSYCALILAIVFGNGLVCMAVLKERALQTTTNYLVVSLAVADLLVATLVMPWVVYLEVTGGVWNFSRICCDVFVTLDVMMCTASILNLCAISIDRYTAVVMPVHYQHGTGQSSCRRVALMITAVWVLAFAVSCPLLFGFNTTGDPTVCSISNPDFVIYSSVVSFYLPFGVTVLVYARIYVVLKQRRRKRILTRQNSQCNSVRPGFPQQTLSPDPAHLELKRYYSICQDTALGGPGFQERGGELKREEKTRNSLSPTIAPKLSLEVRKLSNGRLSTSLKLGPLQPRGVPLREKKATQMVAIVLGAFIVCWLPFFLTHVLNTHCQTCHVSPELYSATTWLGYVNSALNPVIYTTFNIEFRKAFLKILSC

[15] = target: D(1A) dopamine receptor (Homo sapiens) (UniProt P21728); assay: Percent inhibition (at 1 uM) against Dopamine receptor D1
D(1A) dopamine receptor (Homo sapiens), sequence (P21728 whole entry): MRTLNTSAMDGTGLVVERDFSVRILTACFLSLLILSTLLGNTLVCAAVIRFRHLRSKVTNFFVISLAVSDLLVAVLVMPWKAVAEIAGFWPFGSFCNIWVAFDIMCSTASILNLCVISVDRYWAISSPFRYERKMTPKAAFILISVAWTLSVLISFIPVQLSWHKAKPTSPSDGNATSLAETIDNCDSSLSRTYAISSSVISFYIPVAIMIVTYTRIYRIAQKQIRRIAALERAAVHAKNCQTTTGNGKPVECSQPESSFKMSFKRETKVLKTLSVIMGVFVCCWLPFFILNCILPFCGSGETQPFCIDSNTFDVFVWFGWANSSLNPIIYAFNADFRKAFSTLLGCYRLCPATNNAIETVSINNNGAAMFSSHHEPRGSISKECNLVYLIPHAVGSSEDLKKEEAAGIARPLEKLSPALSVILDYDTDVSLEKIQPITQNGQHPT

[16] = target: T1, 5-hydroxytryptamine receptor 7; assay: Compound was tested for its binding affinity towards human 5-hydroxytryptamine 7 receptor from HEK293 cells using radioligand [3H]LSD; type: cell-based; how it was run: as §1

T1 sequence (P34969 whole entry): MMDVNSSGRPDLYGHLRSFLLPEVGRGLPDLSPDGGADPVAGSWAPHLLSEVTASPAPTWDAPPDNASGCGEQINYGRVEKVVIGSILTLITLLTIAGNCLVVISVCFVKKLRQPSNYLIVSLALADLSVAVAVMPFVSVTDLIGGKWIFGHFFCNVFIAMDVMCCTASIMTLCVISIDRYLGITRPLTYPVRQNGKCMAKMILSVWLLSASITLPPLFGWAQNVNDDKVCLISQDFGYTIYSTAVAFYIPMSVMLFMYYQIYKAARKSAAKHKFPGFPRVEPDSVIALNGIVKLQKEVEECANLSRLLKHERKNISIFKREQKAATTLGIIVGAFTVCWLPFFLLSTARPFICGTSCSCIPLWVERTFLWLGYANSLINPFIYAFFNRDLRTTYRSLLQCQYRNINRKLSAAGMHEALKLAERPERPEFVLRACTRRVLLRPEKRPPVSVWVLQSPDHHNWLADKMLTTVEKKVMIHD

## CCc1ccc2ccn(CCN3CCCN(C)CC3)c2c1
[1]
  Ki: 166 nM
[2]
  inhibition: 66%

## CC(C)c1ccc2ccn(CCN3CCCN(C)CC3)c2c1
[1]
  Ki: 145 nM
[2]
  inhibition: 72%

## Brc1ccc2ccn(CCN3CCN4CCCC4C3)c2c1 (stereo not given)
[2]
  inhibition: 72%

## C=Cc1ccc2ccn(CCN3CCCN(C)CC3)c2c1
[1]
  Ki: 109 nM
[2]
  inhibition: 79%

## CN1CCCN(CCn2ccc3ccc(C(F)(F)F)cc32)CC1
[1]
  Ki: 23 nM
[2]
  inhibition: 89%

## CN1CCCN(CCn2ccc3cc(Br)ccc32)CC1
[1]
  Ki: 88 nM
[2]
  inhibition: 65%

## CC(C)N1CCCN(CCn2ccc3ccc(Br)cc32)CC1
[1]
  Ki: 14 nM
[2]
  inhibition: 92%

## CN1CCCN(CCn2ccc3ccc(-c4cccnc4)cc32)CC1
[2]
  inhibition: 35%

## CN1CCCN(CCn2ccc3ccc(O)cc32)CC1
[2]
  inhibition: 28%

## Brc1ccc2ccn(CCN3CCC4CCCCN4CC3)c2c1 (stereo not given)
[2]
  inhibition: 71%

## CC(C)CN1CCCN(CCn2ccc3ccc(Br)cc32)CC1
[1]
  Ki: 37 nM
[2]
  inhibition: 95%

## Brc1ccc2ccn(CCN3CCCN(C4CC4)CC3)c2c1
[1]
  Ki: 16 nM
[2]
  inhibition: 96%

## C#Cc1ccc2ccn(CCN3CCCN(C)CC3)c2c1
[1]
  Ki: 140 nM
[2]
  inhibition: 79%

## COc1ccc2ccn(CCN3CCCN(C)CC3)c2c1
[1]
  Ki: 1570 nM
[2]
  inhibition: 50%

## CN1CCCN(CCn2ccc3cccc(Br)c32)CC1
[2]
  inhibition: 18%

## CN1CCCN(CCn2ccc3ccc([N+](=O)[O-])cc32)CC1
[1]
  Ki: 139 nM
[2]
  inhibition: 72%

## Cc1cccc(S(=O)(=O)N(C)[C@H](C)CCN2CCC(C)CC2)c1 [SB-258719]
[1]; hek293
  Ki: 32 nM

## CC1CN(CCn2ccc3ccc(Br)cc32)CC(C)N1 (stereo not given)
[2]
  inhibition: 26%

## Cc1ccc2ccn(CCN3CCCN(C)CC3)c2c1
[1]
  Ki: 125 nM
[2]
  inhibition: 62%

## FC(F)(F)c1ccc2ccn(CCN3CCCN4CCCCC4C3)c2c1 (stereo not given)
[1]
  Ki: 7 nM

## CN1CCCN(CCn2ccc3ccc(-c4ccsc4)cc32)CC1
[1]
  Ki: 109 nM
[2]
  inhibition: 68%

## CN1CCCN(CCn2ccc3c(Br)cccc32)CC1
[2]
  inhibition: 33%

## Brc1ccc2ccn(CCN3CCCN(C4CCCCC4)CC3)c2c1
[1]
  Ki: 17 nM
[2]
  inhibition: 96%

## CN1CCCN(CCn2ccc3ccc(OCc4ccccc4)cc32)CC1
[1]
  Ki: 182 nM
[2]
  inhibition: 28%

## CN1CCCN(CCn2ccc3ccc(Cl)cc32)CC1
[1]
  Ki: 34 nM
[2]
  inhibition: 85%

## CC1CN(CCn2ccc3ccc(Br)cc32)CCN1 (stereo not given)
[2]
  inhibition: 52%

## CC(C)(C)CN1CCCN(CCn2ccc3ccc(Br)cc32)CC1
[1]
  Ki: 163 nM
[2]
  inhibition: 70%

## CN1CCCN(CCn2ccc3ccc(C(C)(C)O)cc32)CC1
[2]
  inhibition: 6%

## Brc1ccc2ccn(CCN3CCNCC3)c2c1
[2]
  inhibition: 61%

## Brc1ccc2ccn(CCN3CCCN4CCCCC4C3)c2c1 (stereo not given)
[3]
  inhibition: 0%
[4]
  inhibition: 1%
[5]
  inhibition: 26%
[6]
  inhibition: 0%
[7]
  inhibition: 0%
[8]
  inhibition: 35%
[1]
  Ki: 3 nM
[9]
  inhibition: 15%
[10]
  inhibition: 4%
[11]
  inhibition: 20%
[12]
  Ki: 4070 nM
[13]
  inhibition: 17%
[14]
  inhibition: 27%
[15]
  inhibition: 2%
[2]
  inhibition: 99%

## Clc1ccc2ccn(CCN3CCCN4CCCCC4C3)c2c1 (stereo not given)
[1]
  Ki: 10 nM

## Brc1ccc2ccn(CCN3CCCN(C4CCCC4)CC3)c2c1
[1]
  Ki: 10 nM
[2]
  inhibition: 98%

## C[C@H](Nc1nc(N)nc(NC[C@H]2C[C@@H]2c2ccc(F)cc2)n1)c1ccccc1
[16]
  IC50: < 50 nM

## Brc1ccc2ccn(CCN3CCN(C4CCCCC4)CC3)c2c1
[2]
  inhibition: 36%

## Brc1cccc2ccn(CCN3CCN4CCCCC4C3)c12 (stereo not given)
[2]
  inhibition: 13%

## C=C(C)c1ccc2ccn(CCN3CCCN(C)CC3)c2c1
[1]
  Ki: 70 nM
[2]
  inhibition: 72%

## CN1CCCN(CCn2ccc3ccc(C(N)=O)cc32)CC1
[2]
  inhibition: 33%

## Brc1ccc2c(ccn2CCN2CCN3CCCCC3C2)c1 (stereo not given)
[1]
  Ki: 158 nM
[2]
  inhibition: 65%

## Brc1ccc2ccn(CCN3CCN4CCCCC4C3)c2c1 (stereo not given)
[1]
  Ki: 70 nM
[2]
  inhibition: 78%

## Brc1ccc2ccn(CCN3CCCNCC3)c2c1
[2]
  inhibition: 77%

## Brc1cccc2c1ccn2CCN1CCN2CCCCC2C1 (stereo not given)
[2]
  inhibition: 43%

## Brc1ccc2ccn(CCN3CCCN(c4ccccc4)CC3)c2c1
[2]
  inhibition: 18%

## Cc1cccc(C#N)c1-c1cccc2c1-c1cccc3c1[C@@H](C2)N(C)CC3
[1]
  Ki: 1 nM

## CN1CCCN(CCn2ccc3ccc(N)cc32)CC1
[2]
  inhibition: 0%

## Brc1ccc2ccn(CCN3CCCN(CC4CC4)CC3)c2c1
[1]
  Ki: 9 nM
[2]
  inhibition: 95%

## CN1CCCN(CCn2ccc3ccc(Br)cc32)CC1
[1]
  Ki: 31 nM
[2]
  inhibition: 93%

## CN1CCCN(CCn2ccc3ccc(F)cc32)CC1
[1]
  Ki: 288 nM
[2]
  inhibition: 60%
